In ChEMBL document CHEMBL1149147, “NR2B-selective N-methyl-D-aspartate antagonists: synthesis and evaluation of 5-substituted benzimidazoles” (J Med Chem, 2004):
pIC50, pKi: −log10 of the molar value.

Molecular target: Voltage-gated inwardly rectifying potassium channel KCNH2 (Homo sapiens, UniProt Q12809)
Experiment: In vitro inhibition of MK-499 binding to hERG in HEK293 cells
Type: cell-based
Conditions: read-out: IP

Voltage-gated inwardly rectifying potassium channel KCNH2, sequence (Q12809 whole entry): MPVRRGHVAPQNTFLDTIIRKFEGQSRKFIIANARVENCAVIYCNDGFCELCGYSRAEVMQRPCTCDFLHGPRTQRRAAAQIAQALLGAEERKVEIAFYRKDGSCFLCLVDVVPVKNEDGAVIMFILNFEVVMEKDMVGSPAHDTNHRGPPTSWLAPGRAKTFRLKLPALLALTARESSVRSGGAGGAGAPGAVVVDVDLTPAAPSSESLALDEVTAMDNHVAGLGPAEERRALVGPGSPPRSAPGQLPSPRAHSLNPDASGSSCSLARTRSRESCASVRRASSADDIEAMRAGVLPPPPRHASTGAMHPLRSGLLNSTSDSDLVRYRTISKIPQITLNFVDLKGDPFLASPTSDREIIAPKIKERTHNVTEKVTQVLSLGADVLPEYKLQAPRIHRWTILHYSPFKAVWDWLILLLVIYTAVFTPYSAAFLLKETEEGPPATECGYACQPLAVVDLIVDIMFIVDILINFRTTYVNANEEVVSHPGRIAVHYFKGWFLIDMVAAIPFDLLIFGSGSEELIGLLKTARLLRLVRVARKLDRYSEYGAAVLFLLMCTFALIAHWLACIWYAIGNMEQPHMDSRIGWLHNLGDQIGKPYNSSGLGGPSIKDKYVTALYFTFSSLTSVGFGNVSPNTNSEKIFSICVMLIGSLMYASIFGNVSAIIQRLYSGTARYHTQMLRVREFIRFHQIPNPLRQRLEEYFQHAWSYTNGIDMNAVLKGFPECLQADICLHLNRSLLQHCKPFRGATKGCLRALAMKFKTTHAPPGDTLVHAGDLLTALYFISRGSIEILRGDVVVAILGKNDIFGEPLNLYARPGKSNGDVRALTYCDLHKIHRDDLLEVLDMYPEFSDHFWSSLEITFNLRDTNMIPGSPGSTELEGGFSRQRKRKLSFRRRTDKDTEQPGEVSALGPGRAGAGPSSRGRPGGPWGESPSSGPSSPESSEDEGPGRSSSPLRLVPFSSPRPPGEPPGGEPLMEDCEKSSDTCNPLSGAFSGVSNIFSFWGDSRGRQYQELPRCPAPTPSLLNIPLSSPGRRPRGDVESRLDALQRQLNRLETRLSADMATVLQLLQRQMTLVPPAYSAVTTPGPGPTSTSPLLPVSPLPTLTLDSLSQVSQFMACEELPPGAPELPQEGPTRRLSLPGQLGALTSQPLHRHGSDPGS

In order of falling pIC50:
1. Nc1ccc2[nH]c(Cc3ccc(Oc4ccccc4)cc3)nc2c1  6.92
2. CS(=O)(=O)Nc1ccc2[nH]c(Cc3ccc(Oc4ccccc4)cc3)nc2c1  6.92
3. O=S(=O)(Nc1ccc2[nH]c(Cc3ccc(Oc4ccccc4)cc3)nc2c1)c1ccccc1  6.17
4. CCS(=O)(=O)Nc1ccc2[nH]c(Cc3ccc(Oc4ccccc4)cc3)nc2c1  5.80
5. c1ccc(Oc2ccc(Cc3nc4ccccc4[nH]3)cc2)cc1  5.70
6. Oc1ccc2[nH]c(CN3CCC(Cc4ccccc4)CC3)nc2c1  5.59
7. CC(=O)Nc1ccc2[nH]c(Cc3ccc(Oc4ccccc4)cc3)nc2c1  5.59
8. Oc1ccc2[nH]c(CN3CCC(Cc4ccccc4F)CC3)nc2c1  5.54
9. Oc1ccc2[nH]c(CN3CCC(Cc4c(F)cccc4F)CC3)nc2c1  5.52

Tested on: not listed separately
Experiment: Plasma clearance (in vivo) in mongrel dogs was determined
Type: ADME, organism-based, Canis lupus familiaris
Conditions: dog
In short: (§1)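 Single doses in dogs (n = 2): 1 mg/kg iv in 100% DMSO, or 3 mg/kg po gavaged in 1% methylcellulose suspension. Plasma was sampled at multiple time points up to 24 h. Interanimal variability was below 20%.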

In order of rising clearance:
1. Oc1ccc2[nH]c(CN3CCC(Cc4ccccc4)CC3)nc2c1  0.6 mL/min/kg
2. Oc1ccc2[nH]c(CN3CCC(Cc4ccccc4F)CC3)nc2c1  0.6 mL/min/kg

Tested on: not listed separately
Experiment: Oral bioavailability in rat
Type: ADME, organism-based
Conditions: in vivo
In short: (§2)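 Conscious male Sprague-Dawley rats (n = 3–4) given single doses: 2 mg/kg iv in 100% DMSO, or 10 mg/kg po by gavage in 1% methylcellulose. Plasma was sampled at multiple times up to 24 h. Interanimal variability was below 20%.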

In order of falling bioavailability:
1. CS(=O)(=O)Nc1ccc2[nH]c(Cc3ccc(Oc4ccccc4)cc3)nc2c1  97%
2. Oc1ccc2[nH]c(CN3CCC(Cc4ccccc4)CC3)nc2c1  20%
3. Oc1ccc2[nH]c(CN3CCC(Cc4ccccc4F)CC3)nc2c1  6.4%

Tested on: not listed separately
Experiment: Plasma clearance (in vivo) in rats was determined
Type: ADME, organism-based
Conditions: rat
In short: as §2

In order of falling clearance:
1. Oc1ccc2[nH]c(CN3CCC(Cc4ccccc4)CC3)nc2c1  22.8 mL/min/kg
2. Oc1ccc2[nH]c(CN3CCC(Cc4ccccc4F)CC3)nc2c1  12.3 mL/min/kg
3. CS(=O)(=O)Nc1ccc2[nH]c(Cc3ccc(Oc4ccccc4)cc3)nc2c1  8.3 mL/min/kg

Tested on: not listed separately
Experiment: Half-life in rats was determined
Type: ADME, organism-based
Conditions: rat, in vivo
In short: as §2

First: Oc1ccc2[nH]c(CN3CCC(Cc4ccccc4)CC3)nc2c1
Second: Oc1ccc2[nH]c(CN3CCC(Cc4ccccc4F)CC3)nc2c1
The half-life of the first is higher: > 8 h for the first, 1 h for the second.

Work on `CS(=O)(=O)Nc1ccc2[nH]c(Cc3ccc(Oc4ccccc4)cc3)nc2c1` yielded a half-life of 1.97 h.

Molecular target: T1, Adrenergic receptor alpha-1 (Rattus norvegicus, UniProt P15823+P23944+P43140)
T1 sequence (P15823 whole entry): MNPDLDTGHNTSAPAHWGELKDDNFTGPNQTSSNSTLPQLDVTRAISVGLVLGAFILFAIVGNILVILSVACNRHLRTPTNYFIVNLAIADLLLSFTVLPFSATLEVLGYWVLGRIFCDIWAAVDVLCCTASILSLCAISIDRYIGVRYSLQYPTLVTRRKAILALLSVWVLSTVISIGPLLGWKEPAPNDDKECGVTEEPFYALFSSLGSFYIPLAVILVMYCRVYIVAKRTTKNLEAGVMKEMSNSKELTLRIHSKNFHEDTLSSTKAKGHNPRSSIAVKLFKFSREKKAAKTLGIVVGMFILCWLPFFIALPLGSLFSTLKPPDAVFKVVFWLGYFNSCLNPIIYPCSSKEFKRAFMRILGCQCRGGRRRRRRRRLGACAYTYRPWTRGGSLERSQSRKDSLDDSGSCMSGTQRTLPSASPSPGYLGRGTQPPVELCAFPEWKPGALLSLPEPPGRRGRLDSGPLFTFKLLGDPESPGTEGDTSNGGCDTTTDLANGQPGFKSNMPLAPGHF
T1 sequence (P23944 whole entry): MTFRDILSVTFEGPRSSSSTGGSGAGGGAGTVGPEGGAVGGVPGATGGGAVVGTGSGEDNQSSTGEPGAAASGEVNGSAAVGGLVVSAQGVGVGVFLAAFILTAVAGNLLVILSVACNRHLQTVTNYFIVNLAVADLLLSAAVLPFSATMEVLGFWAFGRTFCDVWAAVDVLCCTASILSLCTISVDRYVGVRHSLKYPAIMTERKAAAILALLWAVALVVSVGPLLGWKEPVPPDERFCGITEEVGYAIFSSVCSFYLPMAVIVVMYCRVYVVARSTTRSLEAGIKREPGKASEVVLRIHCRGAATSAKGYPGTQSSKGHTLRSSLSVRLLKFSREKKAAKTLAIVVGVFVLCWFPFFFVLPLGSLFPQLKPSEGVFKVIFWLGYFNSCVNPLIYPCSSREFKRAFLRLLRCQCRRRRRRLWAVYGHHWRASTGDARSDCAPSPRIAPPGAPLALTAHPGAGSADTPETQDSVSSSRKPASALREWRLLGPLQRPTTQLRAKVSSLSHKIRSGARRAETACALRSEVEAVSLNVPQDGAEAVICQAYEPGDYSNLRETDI
T1 sequence (P43140 whole entry): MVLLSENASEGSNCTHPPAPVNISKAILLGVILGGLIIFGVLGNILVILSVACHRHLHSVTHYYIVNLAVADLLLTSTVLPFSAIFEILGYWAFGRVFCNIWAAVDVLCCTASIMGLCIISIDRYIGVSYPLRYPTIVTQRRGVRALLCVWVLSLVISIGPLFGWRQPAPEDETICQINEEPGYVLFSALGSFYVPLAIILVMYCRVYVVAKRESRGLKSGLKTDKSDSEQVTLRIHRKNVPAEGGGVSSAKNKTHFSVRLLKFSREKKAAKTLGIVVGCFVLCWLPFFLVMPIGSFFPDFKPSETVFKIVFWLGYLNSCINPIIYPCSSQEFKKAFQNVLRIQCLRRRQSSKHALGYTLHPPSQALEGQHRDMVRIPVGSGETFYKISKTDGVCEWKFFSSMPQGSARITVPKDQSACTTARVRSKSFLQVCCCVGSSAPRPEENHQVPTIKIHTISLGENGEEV
Experiment: In vitro inhibitory activity against alpha-1 adrenergic receptor binding to rat brain membranes
Parameters: species or system Membrane
Conditions: not given
In short: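 Competition binding to α1-adrenergic receptors on membranes prepared from rat brain, using the prazosin binding assay. IC50 is the geometric mean of at least 4 determinations.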

In order of rising IC50:
1. COc1ccc2[nH]c(Cc3ccc(Oc4ccccc4)cc3)nc2c1  530 nM
2. CC(C)S(=O)(=O)Nc1ccc2[nH]c(CN3CCC(Cc4ccccc4)CC3)nc2c1  570 nM
3. Oc1ccc2[nH]c(CN3CCC(Cc4ccccc4)CC3)nc2c1  670 nM
4. Oc1ccc2[nH]c(CN3CCC(Cc4ccccc4F)CC3)nc2c1  730 nM
5. Nc1ccc2[nH]c(Cc3ccc(Oc4ccccc4)cc3)nc2c1  2600 nM
6. Oc1ccc2[nH]c(CN3CCC(Cc4c(F)cccc4F)CC3)nc2c1  2600 nM
7. CCS(=O)(=O)Nc1ccc2[nH]c(Cc3ccc(Oc4ccccc4)cc3)nc2c1  2800 nM
8. CC(C)S(=O)(=O)Nc1ccc2[nH]c(Cc3ccc(Oc4ccccc4)cc3)nc2c1  3100 nM
9. CS(=O)(=O)Nc1ccc2[nH]c(Cc3ccc(Oc4ccccc4)cc3)nc2c1  4000 nM
10. c1ccc(Oc2ccc(Cc3nc4ccccc4[nH]3)cc2)cc1  4200 nM
11. O=S(=O)(Nc1ccc2[nH]c(Cc3ccc(Oc4ccccc4)cc3)nc2c1)c1ccccc1  14000 nM
12. CC(=O)Nc1ccc2[nH]c(Cc3ccc(Oc4ccccc4)cc3)nc2c1  20000 nM

Tested on: Rattus norvegicus
Experiment: Compound was evaluated in vivo for carrageenan induced mechanical hyperalgesia in rats, perorally
Type: functional
Conditions: not given
In short: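 Male Sprague-Dawley rats (100–120 g) received 4.5 mg carrageenan intraplantar, with a 3 h post-injection paw pressure (vocalization) threshold. Agent was gavaged in 1% methylcellulose suspension (n = 8/dose) 1 h before the reading. Response is expressed as % of carrageenan hyperalgesia; the highest oral dose was 30 mg/kg, one determination.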

For `CS(=O)(=O)Nc1ccc2[nH]c(Cc3ccc(Oc4ccccc4)cc3)nc2c1`, the Activity was >30 mg/kg.

Molecular target: T2, Glutamate NMDA receptor; GRIN1/GRIN2B (Homo sapiens, UniProt Q05586+Q13224)
T2 sequence (Q13224 whole entry, other chains not shown): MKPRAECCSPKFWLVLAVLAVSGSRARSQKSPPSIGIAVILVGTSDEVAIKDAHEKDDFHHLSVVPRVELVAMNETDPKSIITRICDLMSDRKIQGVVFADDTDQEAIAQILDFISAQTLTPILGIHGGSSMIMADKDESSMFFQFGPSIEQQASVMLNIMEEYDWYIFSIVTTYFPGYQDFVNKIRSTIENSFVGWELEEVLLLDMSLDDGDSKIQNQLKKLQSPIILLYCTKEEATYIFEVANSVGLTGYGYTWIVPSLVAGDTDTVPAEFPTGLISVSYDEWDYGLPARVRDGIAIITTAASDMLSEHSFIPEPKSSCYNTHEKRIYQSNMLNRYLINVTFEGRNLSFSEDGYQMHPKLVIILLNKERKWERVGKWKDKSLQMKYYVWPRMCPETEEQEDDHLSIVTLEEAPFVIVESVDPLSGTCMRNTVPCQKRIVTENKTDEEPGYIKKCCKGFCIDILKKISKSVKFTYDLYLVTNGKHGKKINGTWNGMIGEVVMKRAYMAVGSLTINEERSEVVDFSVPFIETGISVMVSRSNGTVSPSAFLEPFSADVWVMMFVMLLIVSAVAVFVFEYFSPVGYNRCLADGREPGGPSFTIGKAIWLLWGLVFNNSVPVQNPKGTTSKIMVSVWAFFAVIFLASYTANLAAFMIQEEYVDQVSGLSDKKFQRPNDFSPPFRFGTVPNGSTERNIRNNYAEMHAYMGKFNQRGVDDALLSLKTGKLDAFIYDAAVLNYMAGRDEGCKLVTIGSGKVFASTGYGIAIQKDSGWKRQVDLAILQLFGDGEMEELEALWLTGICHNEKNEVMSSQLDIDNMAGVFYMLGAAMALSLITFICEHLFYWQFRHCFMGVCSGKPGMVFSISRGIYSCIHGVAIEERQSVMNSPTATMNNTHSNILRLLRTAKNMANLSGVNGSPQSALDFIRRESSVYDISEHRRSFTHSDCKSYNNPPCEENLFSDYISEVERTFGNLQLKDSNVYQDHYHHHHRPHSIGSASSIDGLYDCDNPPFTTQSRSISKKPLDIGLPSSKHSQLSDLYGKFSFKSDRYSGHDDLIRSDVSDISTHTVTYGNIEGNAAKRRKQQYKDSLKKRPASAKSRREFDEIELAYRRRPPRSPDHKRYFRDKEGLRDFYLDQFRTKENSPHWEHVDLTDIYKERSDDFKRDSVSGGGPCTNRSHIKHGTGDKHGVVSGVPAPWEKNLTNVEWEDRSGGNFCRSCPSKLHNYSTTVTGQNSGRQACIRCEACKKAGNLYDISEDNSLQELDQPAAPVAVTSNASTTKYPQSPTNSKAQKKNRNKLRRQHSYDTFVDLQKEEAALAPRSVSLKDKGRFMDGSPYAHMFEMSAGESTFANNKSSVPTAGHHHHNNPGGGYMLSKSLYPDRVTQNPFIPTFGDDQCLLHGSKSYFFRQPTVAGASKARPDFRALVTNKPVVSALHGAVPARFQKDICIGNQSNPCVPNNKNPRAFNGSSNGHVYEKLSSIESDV
Experiment: In vitro inhibition of Glu/Gly stimulated [Ca2+] influx in LtK-cells expressing the hNR1a/NR2B receptor
Type: functional
Conditions: not given
In short: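 Fluorescence readout of Ca2+ flux stimulated by glutamate/glycine in Ltk- cells stably expressing human NR1a/NR2B, measured as inhibition. IC50 is the geometric mean of at least n = 4, with 2×SEGM given.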

In order of rising pIC50:
1. COc1ccc2[nH]c(Cc3ccc(Oc4ccccc4)cc3)nc2c1  5.04
2. CC(C)S(=O)(=O)Nc1ccc2[nH]c(CN3CCC(Cc4ccccc4)CC3)nc2c1  6.52
3. c1ccc(Oc2ccc(Cc3nc4ccccc4[nH]3)cc2)cc1  6.70
4. Nc1ccc2[nH]c(Cc3ccc(Oc4ccccc4)cc3)nc2c1  7.11
5. O=S(=O)(Nc1ccc2[nH]c(Cc3ccc(Oc4ccccc4)cc3)nc2c1)c1ccccc1  7.31
6. CC(=O)Nc1ccc2[nH]c(Cc3ccc(Oc4ccccc4)cc3)nc2c1  7.38
7. Oc1ccc2[nH]c(CN3CCC(Cc4c(F)cccc4F)CC3)nc2c1  7.68
8. CC(C)S(=O)(=O)Nc1ccc2[nH]c(Cc3ccc(Oc4ccccc4)cc3)nc2c1  7.85
9. Oc1ccc2[nH]c(CN3CCC(Cc4ccccc4F)CC3)nc2c1  8.01
10. Oc1ccc2[nH]c(CN3CCC(Cc4ccccc4)CC3)nc2c1  8.09
11. CCS(=O)(=O)Nc1ccc2[nH]c(Cc3ccc(Oc4ccccc4)cc3)nc2c1  8.68
12. CS(=O)(=O)Nc1ccc2[nH]c(Cc3ccc(Oc4ccccc4)cc3)nc2c1  9.14

Tested on: not listed separately
Experiment: Half-life in mongrel dogs was determined
Type: ADME, organism-based, Canis lupus familiaris
Conditions: dog, in vivo
In short: as §1

In order of rising half-life:
1. Oc1ccc2[nH]c(CN3CCC(Cc4ccccc4F)CC3)nc2c1  6.5 h
2. Oc1ccc2[nH]c(CN3CCC(Cc4ccccc4)CC3)nc2c1  6.7 h

Molecular target: T2, Glutamate NMDA receptor; GRIN1/GRIN2B
Experiment: Compound was evaluated for in vitro inhibition of [3H][(E)-N-(2-methoxybenzyl)cinnamamidine binding to human NR1a/NR2B receptors expressed in LtK-cells
Type: cell-based
Conditions: not given

In order of falling pKi:
1. CS(=O)(=O)Nc1ccc2[nH]c(Cc3ccc(Oc4ccccc4)cc3)nc2c1  9.17
2. Oc1ccc2[nH]c(CN3CCC(Cc4c(F)cccc4F)CC3)nc2c1  9.09
3. Oc1ccc2[nH]c(CN3CCC(Cc4ccccc4F)CC3)nc2c1  9.07
4. CCS(=O)(=O)Nc1ccc2[nH]c(Cc3ccc(Oc4ccccc4)cc3)nc2c1  8.52
5. CC(C)S(=O)(=O)Nc1ccc2[nH]c(Cc3ccc(Oc4ccccc4)cc3)nc2c1  7.82
6. O=S(=O)(Nc1ccc2[nH]c(Cc3ccc(Oc4ccccc4)cc3)nc2c1)c1ccccc1  7.77
7. CC(=O)Nc1ccc2[nH]c(Cc3ccc(Oc4ccccc4)cc3)nc2c1  7.03
8. Nc1ccc2[nH]c(Cc3ccc(Oc4ccccc4)cc3)nc2c1  6.74
9. CC(C)S(=O)(=O)Nc1ccc2[nH]c(CN3CCC(Cc4ccccc4)CC3)nc2c1  6.62
10. c1ccc(Oc2ccc(Cc3nc4ccccc4[nH]3)cc2)cc1  6.59
11. COc1ccc2[nH]c(Cc3ccc(Oc4ccccc4)cc3)nc2c1  5.08

Tested on: Rattus norvegicus
Experiment: Compound was evaluated in vivo for carrageenan induced mechanical hyperalgesia in rats, intravenously
Type: functional
Conditions: not given
In short: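 Male Sprague-Dawley rats (100–120 g) received 4.5 mg carrageenan in 0.15 mL saline intraplantar, or saline. Agent was given iv in 50% PEG-200/D5W (n = 6/dose) 15 min before the paw pressure read at 3 h. Threshold was taken as vocalization on an algometer.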

Compound `Oc1ccc2[nH]c(CN3CCC(Cc4ccccc4)CC3)nc2c1` has an Activity of 3.3 mg/kg.

With `Oc1ccc2[nH]c(CN3CCC(Cc4ccccc4F)CC3)nc2c1` the Activity was <3 mg/kg.

Tested on: not listed separately
Experiment: Oral bioavailability in dog (mongrel)
Type: ADME, organism-based, Canis lupus familiaris
Conditions: in vivo
In short: as §1

In order of rising bioavailability:
1. Oc1ccc2[nH]c(CN3CCC(Cc4ccccc4F)CC3)nc2c1  87%
2. Oc1ccc2[nH]c(CN3CCC(Cc4ccccc4)CC3)nc2c1  90%
